Results of several laboratories.
Compare with care: the assays were run in different laboratories.
Target: Casein kinase I isoform gamma-2 (CSNK1G2, Homo sapiens, UniProt P78368)

F[C@@H]1CCN(c2nccc(-c3cnn4ncccc34)n2)C1 — remaining binding (binding; 1 µM): 74%
Cn1nc(C(F)(F)F)cc1-c1cnc(N2CCc3cc(S(=O)(=O)Nc4c(F)cc(Cl)cc4F)cc(N4CCCC4=O)c32)nc1 — remaining binding (cell-free assay, competition with immobilised ligand; 1 µM): 100%
N#Cc1ccccc1CSc1nnc2c(n1)[nH]c1ccccc12 — remaining binding (binding, competition with immobilised ligand; 10 µM): 81%
Cc1cnn2ncc(-c3ccnc(N(C)C)n3)c2c1 — remaining binding (binding; 1 µM): 100%
CCS(=O)(=O)c1cc2cc(C[C@](O)(CC(C)(C)c3ccc(F)cc3C(N)=O)C(F)(F)F)[nH]c2cn1 — remaining binding (cell-free assay, competition with immobilised ligand; 1 µM): 93%
CCN1CCN(Cc2ccc(C(=O)Nc3ccc(C)c(Oc4ccc5c(c4)CC(=O)N5)c3)cc2C(F)(F)F)CC1 — remaining binding (binding, competition with immobilised ligand; 1 µM): 100%
COc1cnc(Nc2cccc(S(N)(=O)=O)c2)nc1N1CCN(c2ccccc2)CC1 — remaining binding (binding, competition with immobilised ligand; 1 µM): 100%
O=C(c1ccc(Nc2ncc(Cl)c(-c3ccc(Cl)s3)n2)cc1)N1CCC(N2CCCC2)CC1 — remaining binding (binding, competition with immobilised ligand; 1 µM): 100%
CN(C)c1nccc(-c2cnn3ncccc23)n1 — remaining binding (binding; 1 µM): 85%
O=C(NCCCN1CCOCC1)c1ccc(Nc2ncc(Cl)c(-c3ccc(Cl)s3)n2)cc1 — remaining binding (binding, competition with immobilised ligand; 1 µM): 100%
O=C(Nc1c[nH]nc1C(=O)NC1CCNCC1)c1cc(F)cc(F)c1 — remaining binding (binding, competition with immobilised ligand; 1 µM): 100%
N[C@H]1CCN(c2nccc(-c3cnn4ncccc34)n2)C1 — remaining binding (binding; 1 µM): 98%
Cc1c(C(=O)O)cc(-c2ccc(C3CCNCC3)cc2)c2ccc(-c3ccc(C(F)(F)F)cc3)cc12 — remaining binding (cell-free assay, competition with immobilised ligand; 1 µM): 100%
C[C@H]1CCN(c2nccc(-c3cnn4ncccc34)n2)C1 — remaining binding (binding; 1 µM): 64%
CN([C@@H]1CCc2c(CC(=O)O)c3cc(S(C)(=O)=O)ccc3n2C1)S(=O)(=O)c1ccc(F)cc1 — remaining binding (cell-free assay, competition with immobilised ligand; 1 µM): 100%
CNC(=O)[C@@H]1CC[C@@H](n2c(-c3ccc4cnccc4c3)nc3ccc(C(=O)NCc4cccc(C(N)=O)c4)cc32)C1 — remaining binding (binding, competition with immobilised ligand; 1 µM): 97%
CNCc1ccccc1-c1csc([C@@H](C)Nc2nc(C)nc3cc(OC)c(OC)cc23)c1 — remaining binding (cell-free assay, competition with immobilised ligand; 1 µM): 98%
O=C(c1ccc(Nc2nccc(-c3cc4ccccc4s3)n2)cc1)N1CCC(N2CCCC2)CC1 — remaining binding (binding, competition with immobilised ligand; 1 µM): 94%
N#CC1(c2ccccn2)CCN(Cc2cc(C(=O)N3CCCC3)c(=O)n3ccccc23)CC1 — remaining binding (cell-free assay, competition with immobilised ligand; 1 µM): 76%
COc1ccnn2ncc(-c3ccnc(N(C)C)n3)c12 — remaining binding (binding; 1 µM): 81%
Nc1ncc2c(n1)-c1c([nH]c3ccc(C#CC4CC4)cc13)CCCC2 — remaining binding (binding, competition with immobilised ligand; 1 µM): 100%
